Reference: PubChem BioAssay
Results filed as inconclusive are left out.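 How the source made its calls, unless noted: active means viability increase at or above a cutoff of the median across tested compounds plus 3 SD (cut at about 8.5% in these data, passing the limit was not always enough); inconclusive means some gains above the cutoff, reason not given; inactive means the rest.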

Tests used:
[1] = OD615 S. cerevisiae growth inhibition, permissive medium, pilot counter-assay, permissive growth control for S. cerevisiae lifespan shortening project (AID 705;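 active means growth inhibition above 25% in both replicates, a cutoff set 3 SD above the mean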); conditions: OD615, 24 h, at 10 µM, hits give high values
Procedure, shortened: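 System: engineered DeaD yeast; Medium: permissive raffinose/galactose medium; Compound dosing: 10 µM single dose, 0.25% DMSO; Incubation: 4 h cell pre-growth, 24 h exposure at 30 °C; Technique: OD at 615 nm; Evaluation: growth inhibition from lowered OD615 after 24 h.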

[2] = Restrictive medium S. cerevisiae growth inhibition, OD615, pilot screen of yeast lifespan reduction project, restrictive growth control (AID 706;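 active means growth inhibition above a set limit, 3 SD over mean compound inhibition, in both replicates, cut at about 43% in these data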;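 further: modified DeaD lifespan yeast strain shifted to restrictive glucose medium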); conditions: OD615, 48 h, at 10 µM, hits give high values
Procedure, shortened: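 Material: modified S. cerevisiae; buffer or medium: CSMM-D glucose medium; doses: one concentration, 10 µM final, 0.25% DMSO; incubation: 48 h compound exposure at 30 °C; detection: optical density at 615 nm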

[3] = viability gain of MRP-1-high H69AR cells under doxorubicin, pilot screen, MRP-1 activator project, CellTiter-Glo, duplicate (AID 807); conditions: H69AR viability with doxorubicin, CellTiter-Glo luminescence; at 10 µM; hits give high values;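 further: compound pretreatment 18-22 h then 72 h combined with doxorubicin; 0% = doxorubicin alone and 100% = vehicle without doxorubicin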
[4] = growth suppression of PTEN-deleted HCT116, pilot screen, cell-based, HCT116 clonal line, CellTiter-Glo (AID 824;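 active means viability at or below 27.92% in each of two runs, the all-compound median minus 4 SD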;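 further: 0% = 20 µM Hyamine control and 100% = vehicle cell control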); conditions: 60 h, at 10 µM, hits give low values
[5] = inhibitors of the yeast RAM network, pilot screen, dse1pr::URA3 reporter, 5-FOA selection (AID 869;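 active means inhibition over a set limit, the all-compound mean plus 3 SD, in both replicate runs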;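 further: 0% = DMSO wells with no growth and 100% = 10 µM 1-NA-PP1 with full growth; RAM network block rescues cells from 5-FOA so hits raise OD615 growth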); conditions: S. cerevisiae dse1pr::URA3 5-FOA growth, OD615, 2 d; at 10 µM; hits give high values; strain carries analog-sensitive mutant Cbk1 kinase
[6] = RAM signaling pathway blockade in yeast – S. cerevisiae, Pdr1DBD-CYC8 efflux-inhibited sensitized strain, primary screen (AID 1298;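 active means RAM network inhibition above 8.4% in each of two replicates, 3 SD over the compound average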;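 further: 0% = DMSO untreated cells without growth and 100% = 10 µM 1-NA-PP1 full growth; higher means more yeast growth rescued from 5-FOA killing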); conditions: S. cerevisiae cbk1-as DSE1-URA3 strain, 5-FOA growth OD615, 2 d; at 50 µM; hits give high values

CN(CCNC(=O)c1cc2c(=O)n(C)c3ccccc3c2n1C)Cc1ccccc1
inactive: growth inhibition [1] -12% | growth inhibition [2] -7.87% | viability increase [3] -8.65% | viability [4] 41.1% | inhibition [5] 1.83% | RAM network inhibition [6] -0.47%

CCCCS(=O)CC(CS(=O)CCCC)OC(=O)c1ccc(C)cc1 (stereo not given)
inactive: growth inhibition [1] -10.6% | growth inhibition [2] -7.7% | viability increase [3] -1.14% | viability [4] 96.3% | inhibition [5] 1.73% | RAM network inhibition [6] 0.87%

CCOc1c(Br)cc(C(N)=O)cc1OC
inactive: growth inhibition [1] 5.05% | growth inhibition [2] -3.4% | viability increase [3] -2.49% | viability [4] 101% | inhibition [5] 0.87% | RAM network inhibition [6] 2.56%

COC(=O)c1c(C)oc2cc(Br)c(OCC(=O)C(C)(C)C)cc12
inactive: growth inhibition [1] -9.2% | growth inhibition [2] -14.9% | viability increase [3] -2.86% | viability [4] 90.9% | inhibition [5] 1.84% | RAM network inhibition [6] 3.84%

CCCC(C)NC(=O)c1ccc(F)cc1 (stereo not given)
inactive: growth inhibition [1] -11.8% | growth inhibition [2] -7.83% | viability increase [3] -1.81% | viability [4] 99.9% | inhibition [5] 0.66% | RAM network inhibition [6] 1.8%

CCOC(=O)c1ccc(NC(=O)c2cccc(S(=O)(=O)N3CCOCC3)c2)cc1
inactive: growth inhibition [1] -9.14% | growth inhibition [2] -4.13% | viability increase [3] -0.35% | viability [4] 57.2% | inhibition [5] 2.96% | RAM network inhibition [6] 7.23%

COC(=O)C(CC(C)C)Oc1ccc2c(C)cc(=O)oc2c1 (stereo not given)
inactive: growth inhibition [1] -10.5% | growth inhibition [2] 5.8% | viability increase [3] -2.47% | viability [4] 92.6% | inhibition [5] 1.14% | RAM network inhibition [6] 1.38%

O=C1CC(c2ccccc2)c2cc(O)ccc2O1 (stereo not given)
inactive: growth inhibition [1] -23.7% | growth inhibition [2] -23% | viability increase [3] 3.84% | viability [4] 69.2% | inhibition [5] 1.45% | RAM network inhibition [6] 2.58%

C=CCn1c(SC(CCO)C(=O)NCc2ccco2)nc2sc3c(c2c1=O)CCC3 (stereo not given)
inactive: growth inhibition [1] -8.84% | growth inhibition [2] 0.375% | viability increase [3] -5.67% | viability [4] 84.7% | inhibition [5] 1.2% | RAM network inhibition [6] 5.12%

CC1(C)CC(=O)C(C=NC2CC(C)(C)NC(C)(C)C2)=C(O)C1
inactive: growth inhibition [1] -1.6% | growth inhibition [2] -7.89% | viability increase [3] 0.22% | viability [4] 95.5% | inhibition [5] 1.82% | RAM network inhibition [6] 4.6%

C=C(C)Cn1c(CCCNC(=O)CC)nc2ccccc21
inactive: growth inhibition [1] -5.08% | growth inhibition [2] 14.8% | viability increase [3] -1.27% | viability [4] 96% | inhibition [5] 1.54% | RAM network inhibition [6] -0.92%

CCOC(=O)c1c(O)c2c(n(Cc3ccco3)c1=O)CCCC2
inactive: growth inhibition [1] -8.59% | growth inhibition [2] 4.38% | viability increase [3] -0.86% | viability [4] 102% | inhibition [5] -0.075% | RAM network inhibition [6] -1.18%

COC(=O)CNC(=O)Cn1cnc2sc(C)c(S(=O)(=O)N3CCC(C)CC3)c2c1=O
inactive: growth inhibition [1] -2.79% | growth inhibition [2] 12.7% | viability increase [3] -3.93% | viability [4] 99.2% | inhibition [5] 1.11% | RAM network inhibition [6] 0.37%

COc1cc(NC(=O)C2CC2)c(C(=O)O)cc1OC
inactive: growth inhibition [1] -3.4% | growth inhibition [2] 7.62% | viability increase [3] -2.58% | viability [4] 100% | inhibition [5] 1.68% | RAM network inhibition [6] -0.36%

CCOC(=O)N1CCN(C(=O)c2ccc(CN(c3ccc(C)c(C)c3)S(C)(=O)=O)cc2)CC1
inactive: growth inhibition [1] -11.1% | growth inhibition [2] -1.85% | viability increase [3] -2.96% | viability [4] 99.4% | inhibition [5] 0.115% | RAM network inhibition [6] 5.73%

O=C(NCc1ccco1)C1CCN(C(=O)Cc2ccccc2)CC1
inactive: growth inhibition [1] -8.46% | growth inhibition [2] 4.75% | viability increase [3] -3.71% | viability [4] 102% | inhibition [5] 1.32% | RAM network inhibition [6] 3.59%

O=C(CN1CCCCC1)Nc1ccc(F)c(Cl)c1
inactive: growth inhibition [1] 5.67% | growth inhibition [2] 4.63% | viability increase [3] -2.13% | viability [4] 98.4% | inhibition [5] 1.7% | RAM network inhibition [6] -0.11%

CCN1C=C(C(=O)OC)C(c2cccc(C)c2)C(C(=O)OC)=C1
inactive: growth inhibition [1] -1.2% | growth inhibition [2] -11.5% | viability increase [3] -3.43% | viability [4] 86% | inhibition [5] 3.02% | RAM network inhibition [6] 4.35%

CC1=C(C(=O)N2CCOCC2)C(c2cc(C)cs2)NC(=O)N1 (stereo not given)
inactive: growth inhibition [1] -9.44% | growth inhibition [2] 2.88% | viability increase [3] -0.83% | viability [4] 101% | inhibition [5] 2.48% | RAM network inhibition [6] 3.08%

COc1cc(NC(=O)COc2ccc(-n3cnnn3)cc2)c(OC)cc1Cl
inactive: growth inhibition [1] -3.27% | growth inhibition [2] -5.83% | viability increase [3] -5.31% | viability [4] 46.9% | inhibition [5] 2.55% | RAM network inhibition [6] 2.93%

CCCC(=O)c1cc(F)c(N2CCN(CCC#N)CC2)cc1C
inactive: growth inhibition [1] -9.06% | growth inhibition [2] -15.5% | viability increase [3] -0.66% | viability [4] 93.6% | inhibition [5] 2.97% | RAM network inhibition [6] 3.23%

CS(=O)(=O)N(CC(=O)N1CCCCCC1)c1cccc(Br)c1
inactive: growth inhibition [1] -9.19% | growth inhibition [2] -11.5% | viability increase [3] -2.75% | viability [4] 94.5% | inhibition [5] 1.21% | RAM network inhibition [6] 1.44%

CC(=O)N1CCN(S(=O)(=O)c2ccc(C)cc2)C1c1ccc(N(C)C)cc1 (stereo not given)
inactive: growth inhibition [1] 4.58% | growth inhibition [2] 1.53% | viability increase [3] -2.16% | viability [4] 97.1% | inhibition [5] 1.61% | RAM network inhibition [6] 4.14%

Cc1ccc(N2CC(C(=O)OCC(=O)C(C)(C)C)CC2=O)cc1 (stereo not given)
inactive: growth inhibition [1] 7.84% | growth inhibition [2] 8.49% | viability increase [3] -1.06% | viability [4] 101% | inhibition [5] 0.56% | RAM network inhibition [6] 3.64%

CCN1CCN(CCNC(=O)C2CCCN(Cc3nc(-c4cccc(Cl)c4)oc3C)C2)CC1 (stereo not given)
inactive: growth inhibition [1] -9.33% | growth inhibition [2] -13.1% | viability increase [3] -6.96% | viability [4] 35% | inhibition [5] -1.05% | RAM network inhibition [6] 0.71%

C/C(CC(O)c1ccc2ccccc2n1)=N/O (stereo not given)
inactive: growth inhibition [1] 1.34% | growth inhibition [2] 1.94% | viability increase [3] -0.7% | viability [4] 103% | inhibition [5] 0.445% | RAM network inhibition [6] 1.08%

COc1ccc(S(=O)(=O)N2CCCCC2C(=O)O)cc1OC (stereo not given)
inactive: growth inhibition [1] -7% | growth inhibition [2] -10.8% | viability increase [3] -0.69% | viability [4] 101% | inhibition [5] 2.17% | RAM network inhibition [6] 5.22%

COc1cc2[nH]c(=O)n(CCCC(=O)N3CC=C(c4ccccc4)CC3)c(=O)c2cc1OC
inactive: growth inhibition [1] -11.3% | growth inhibition [2] -6.67% | viability increase [3] -4.59% | viability [4] 80.5% | inhibition [5] 0.355% | RAM network inhibition [6] 1.8%

Cc1ccc(S(=O)(=O)N(CC(=O)N2CCOCC2)C2CCCCC2)cc1
inactive: growth inhibition [1] -7.12% | growth inhibition [2] -1.69% | viability increase [3] -2.71% | viability [4] 103% | inhibition [5] 1.29% | RAM network inhibition [6] 1.99%

O=C(O)CNS(=O)(=O)c1ccc(F)cc1
inactive: growth inhibition [1] -6.07% | growth inhibition [2] -7.54% | viability increase [3] -0.77% | viability [4] 94.4% | inhibition [5] 2.21% | RAM network inhibition [6] 0.32%

CCOC(=O)N1CCc2c(sc(NC(=O)c3ccc(Cl)s3)c2C(N)=O)C1
inactive: growth inhibition [1] -0.755% | growth inhibition [2] 5.5% | viability increase [3] -2.73% | viability [4] 40% | inhibition [5] 0.53% | RAM network inhibition [6] -0.87%

Cc1ccc(S(=O)(=O)NC(=O)Nn2c(C)nnc2C)cc1
inactive: growth inhibition [1] -8.7% | growth inhibition [2] -6.25% | viability increase [3] -0.15% | viability [4] 102% | inhibition [5] 0.75% | RAM network inhibition [6] 4.31%

Cc1ccc(OCC(O)CN2CCN(c3ccccc3)CC2)cc1 (stereo not given)
inactive: growth inhibition [1] -3.02% | growth inhibition [2] -2.13% | viability increase [3] -0.7% | viability [4] 99.9% | inhibition [5] 1.23% | RAM network inhibition [6] 7.87%

O=C(NC1(C(F)(F)F)Oc2ccccc2O1)N1CCCC1
inactive: growth inhibition [1] -3.63% | growth inhibition [2] -7.95% | viability increase [3] -6.12% | viability [4] 81.3% | inhibition [5] 0.56% | RAM network inhibition [6] 1.58%

CCn1nc(C(=O)NC2=NCCS2)c2ccccc2c1=O
inactive: growth inhibition [1] 9.05% | growth inhibition [2] -1.14% | viability increase [3] -2.76% | viability [4] 104% | inhibition [5] 1.19% | RAM network inhibition [6] 3.32%

Cn1c(C(=O)NCCCN2CCN(c3ccccc3F)CC2)cc2c(=O)n(C)c3ccccc3c21
inactive: growth inhibition [1] -3.28% | growth inhibition [2] -4.87% | viability increase [3] -8.02% | viability [4] 54.9% | inhibition [5] 0.6% | RAM network inhibition [6] 0.96%

COc1cc2c(C(=O)N3CCN(Cc4ccc5c(c4)OCO5)CC3)cn(C)c(=O)c2cc1OC
inactive: growth inhibition [1] -8.34% | growth inhibition [2] -4.51% | viability increase [3] -6.92% | viability [4] 95.6% | inhibition [5] 0.85% | RAM network inhibition [6] 1.29%

COc1ccccc1C(=O)Nc1ccc2c(c1)OCO2
inactive: growth inhibition [1] 4.22% | growth inhibition [2] -12.9% | viability increase [3] -3.95% | viability [4] 89.2% | inhibition [5] 2.47% | RAM network inhibition [6] -1.49%

CC(C)(Oc1ccc(Cl)cc1)C(=O)OCC(=O)N1CCCC1
inactive: growth inhibition [1] -8.95% | growth inhibition [2] -11% | viability increase [3] -2.58% | viability [4] 96.5% | inhibition [5] 0.455% | RAM network inhibition [6] -1.13%

Cc1ccc(C(=O)COC(=O)c2ccc(Br)o2)cc1C
inactive: growth inhibition [1] -5.44% | growth inhibition [2] -2.75% | viability increase [3] 1.02% | viability [4] 100% | inhibition [5] 2.77% | RAM network inhibition [6] 1.29%
